Measured values as given in PMC3082038 (Cancer Chemotherapy and Pharmacology, 2010).
Marks after values point to notes of the source that are not given here.

How the values were obtained:
t-PA = assay: Angiogenesis-related factor: t-PA; format: in vivo, human
In short: (§1)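 Plasma and urine were collected from patients before treatment and after day 8 and day 28 of oral test compound dosing, and analysed at a central commercial laboratory. ELISA kits were used for human VEGF (plasma and urine), ELAM-1, VCAM-1 and soluble t-PA. Soluble PAI-1 was measured by latex photometric immunoassay. Values are reported as median (range) per time point.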

urinary VEGF = assay: Angiogenesis-related factor: urinary VEGF; format: in vivo, human
In short: as §1

[1] = tested on: patients with advanced solid tumors; conditions: b.i.d., between-meal conditions; cited from earlier work
[2] = Plasma pharmacokinetics of TSU-68 in phase I patients; format: in vivo, human; conditions: for AUC(0-t) / AUC / Cmax / half-life / Tmax: human, plasma, oral

## Cc1[nH]c(/C=C2\C(=O)Nc3ccccc32)c(C)c1CCC(=O)O [TSU-68, (Z)-5-[(1,2-dihydro-2-oxo-3H-indol-3-ylidene)methyl]-2,4-dimethyl-1H-pyrrole-3-propanoic acid]
t-PA; day 8, 23 patients
  t-PA, median: 7.2 ng/mL
  t-PA, range: 3.3 to 14.3 ng/mL
t-PA; day 28, 22 patients
  t-PA, median: 6.8 ng/mL
  t-PA, range: 2.9 to 13.5 ng/mL
Urinary VEGF; day 8, 23 patients
  Urinary VEGF, median: 144 pg/mL
  Urinary VEGF, range: <31 to 1210 pg/mL
Urinary VEGF; day 28, 22 patients
  Urinary VEGF, median: 162.5 pg/mL
  Urinary VEGF, range: 68 to 730 pg/mL
[1]
  Recommended dosage: ≤ 800 mg/m^2
[2]; b.i.d. after meal, 1st dose, 400 mg/m^2, n=6, mean ± SD
  AUC0–t: 76.44 ± 23.07 h
[2]; b.i.d. after meal, 3rd dose, 200 mg/m^2, n=3, mean ± SD
  AUC0–t: 33.28 ± 4.329 h
[2]; b.i.d. after meal, 3rd dose, 500 mg/m^2, n=3, mean ± SD
  AUC0–t: 45.74 ± 14.59 h
[2]; b.i.d. regimen, any dose level, days 2 and 28
  C max and AUC after repeated administration versus 1st administration on day 1: approximately twofold lower
[2]; 200 mg/m2, AUC0–t, b.i.d. after meal, 1st dose, 200 mg/m^2, n=3, mean ± SD
  AUC(0-t): 55200 ± 5360 ng·h/mL
[2]; 200 mg/m2, AUC0–t, b.i.d. after meal, 56th dose, 200 mg/m^2, n=3, mean ± SD
  AUC(0-t): 32200 ± 1540 ng·h/mL
[2]; 200 mg/m2, AUC0–t, t.i.d. after meal, 1st dose, 200 mg/m^2, n=6, mean ± SD
  AUC(0-t): 37000 ± 18200 ng·h/mL
[2]; 200 mg/m2, AUC0–t, t.i.d. after meal, 2nd dose, 200 mg/m^2, n=6, mean ± SD
  AUC(0-t): 31500 ± 12500 ng·h/mL
[2]; 200 mg/m2, AUC Day 28, Pt 1, Cervical ca., b.i.d. 200 mg/m^2 (800 mg/day)
  AUC: 32800 ng·h/mL
[2]; 200 mg/m2, AUC Day 28, Pt 2, NSCLC, b.i.d. 200 mg/m^2 (800 mg/day)
  AUC: 33400 ng·h/mL
[2]; 200 mg/m2, AUC Day 28, Pt 13, Colon ca., t.i.d. 200 mg/m^2 (1200 mg/day)
  AUC: 25300 ng·h/mL
[2]; 200 mg/m2, AUC Day 28, Pt 14, Soft tissue sa., t.i.d. 200 mg/m^2 (600 mg/day)
  AUC: 19000 ng·h/mL
[2]; 200 mg/m2, C max, b.i.d. after meal, 1st dose, 200 mg/m^2, n=3, mean ± SD
  Cmax: 11200 ± 1150 ng/mL
[2]; 200 mg/m2, C max, b.i.d. after meal, 3rd dose, 200 mg/m^2, n=3, mean ± SD
  Cmax: 6000 ± 671 ng/mL
[2]; 200 mg/m2, C max, b.i.d. after meal, 56th dose, 200 mg/m^2, n=3, mean ± SD
  Cmax: 4790 ± 526 ng/mL
[2]; 200 mg/m2, C max, t.i.d. after meal, 1st dose, 200 mg/m^2, n=6, mean ± SD
  Cmax: 11000 ± 5530 ng/mL
[2]; 200 mg/m2, C max, t.i.d. after meal, 2nd dose, 200 mg/m^2, n=6, mean ± SD
  Cmax: 7010 ± 2410 ng/mL
[2]; 200 mg/m2, C max, t.i.d. after meal, 84th dose, 200 mg/m^2, n=6, mean ± SD
  Cmax: 3850 ± 2980 ng/mL
[2]; 200 mg/m2, T 1/2, b.i.d. after meal, 1st dose, 200 mg/m^2, n=3, mean ± SD
  half-life: 2.37 ± 0.86 h
[2]; 200 mg/m2, T 1/2, b.i.d. after meal, 3rd dose, 200 mg/m^2, n=3, mean ± SD
  half-life: 2.71 ± 0.471 h
[2]; 200 mg/m2, T 1/2, b.i.d. after meal, 56th dose, 200 mg/m^2, N = 2, mean
  half-life: 3.47 h
[2]; 200 mg/m2, T 1/2, t.i.d. after meal, 1st dose, 200 mg/m^2, N = 3, mean ± SD
  half-life: 2.04 ± 0.461 h
[2]; 200 mg/m2, T 1/2, t.i.d. after meal, 2nd dose, 200 mg/m^2, N = 2, mean
  half-life: 2.99 h
[2]; 200 mg/m2, T max, b.i.d. after meal, 1st dose, 200 mg/m^2, n=3, mean ± SD
  Tmax: 3 ± 1 h
[2]; 200 mg/m2, T max, b.i.d. after meal, 3rd dose, 200 mg/m^2, n=3, mean ± SD
  Tmax: 3.5 ± 2.29 h
[2]; 200 mg/m2, T max, b.i.d. after meal, 56th dose, 200 mg/m^2, n=3, mean ± SD
  Tmax: 2.67 ± 1.16 h
[2]; 200 mg/m2, T max, t.i.d. after meal, 1st dose, 200 mg/m^2, n=6, mean ± SD
  Tmax: 3.08 ± 1.43 h
[2]; 200 mg/m2, T max, t.i.d. after meal, 2nd dose, 200 mg/m^2, n=6, mean ± SD
  Tmax: 3.67 ± 1.37 h
[2]; 200 mg/m2, T max, t.i.d. after meal, 84th dose, 200 mg/m^2, n=6, mean ± SD
  Tmax: 2 ± 1.05 h
[2]; 200 mg/m^2 t.i.d., AUC Day 28, Pt 18, Colon ca., t.i.d. 200 mg/m^2 (1,200 mg/day)
  AUC: 12500 ng·h/mL
[2]; 400 mg/m2, AUC0–t, b.i.d. after meal, 3rd dose, 400 mg/m^2, n=6, mean ± SD
  AUC(0-t): 40400 ± 10600 ng·h/mL
[2]; 400 mg/m2, AUC0–t, b.i.d. after meal, 56th dose, 400 mg/m^2, N = 4, mean ± SD
  AUC(0-t): 36900 ± 20300 ng·h/mL
[2]; 400 mg/m2, AUC0–t, t.i.d. after meal, 1st dose, 400 mg/m^2, n=6, mean ± SD
  AUC(0-t): 41600 ± 21600 ng·h/mL
[2]; 400 mg/m2, AUC0–t, t.i.d. after meal, 2nd dose, 400 mg/m^2, n=6, mean ± SD
  AUC(0-t): 42000 ± 18900 ng·h/mL
[2]; 400 mg/m2, AUC0–t, t.i.d. after meal, 84th dose, 400 mg/m^2, n=6, mean ± SD
  AUC(0-t): 31600 ± 16100 ng·h/mL
[2]; 400 mg/m2, C max, b.i.d. after meal, 1st dose, 400 mg/m^2, n=6, mean ± SD
  Cmax: 17100 ± 6590 ng/mL
[2]; 400 mg/m2, C max, b.i.d. after meal, 3rd dose, 400 mg/m^2, n=6, mean ± SD
  Cmax: 8290 ± 2720 ng/mL
[2]; 400 mg/m2, C max, b.i.d. after meal, 56th dose, 400 mg/m^2, N = 4, mean ± SD
  Cmax: 8410 ± 5870 ng/mL
[2]; 400 mg/m2, C max, t.i.d. after meal, 1st dose, 400 mg/m^2, n=6, mean ± SD
  Cmax: 12400 ± 5760 ng/mL
[2]; 400 mg/m2, C max, t.i.d. after meal, 2nd dose, 400 mg/m^2, n=6, mean ± SD
  Cmax: 9340 ± 4510 ng/mL
[2]; 400 mg/m2, C max, t.i.d. after meal, 84th dose, 400 mg/m^2, n=6, mean ± SD
  Cmax: 4780 ± 1950 ng/mL
[2]; 400 mg/m2, T 1/2, b.i.d. after meal, 1st dose, 400 mg/m^2, n=6, mean ± SD
  half-life: 2.94 ± 0.692 h
[2]; 400 mg/m2, T 1/2, b.i.d. after meal, 3rd dose, 400 mg/m^2, n=6, mean ± SD
  half-life: 3.45 ± 1.37 h
[2]; 400 mg/m2, T 1/2, b.i.d. after meal, 56th dose, 400 mg/m^2 (6), mean ± SD
  half-life: 2.6 ± 0.527 h
[2]; 400 mg/m2, T 1/2, t.i.d. after meal, 1st dose, 400 mg/m^2, N = 1
  half-life: 2.61 h
[2]; 400 mg/m2, T 1/2, t.i.d. after meal, 2nd dose, 400 mg/m^2, N = 3, mean ± SD
  half-life: 2.41 ± 1.14 h
[2]; 400 mg/m2, T 1/2, t.i.d. after meal, 84th dose, 400 mg/m^2, N = 2, mean
  half-life: 2.23 h
[2]; 400 mg/m2, T max, b.i.d. after meal, 1st dose, 400 mg/m^2, n=6, mean ± SD
  Tmax: 2.67 ± 0.817 h
[2]; 400 mg/m2, T max, b.i.d. after meal, 3rd dose, 400 mg/m^2, n=6, mean ± SD
  Tmax: 2.67 ± 0.817 h
[2]; 400 mg/m2, T max, b.i.d. after meal, 56th dose, 400 mg/m^2, N = 4, mean ± SD
  Tmax: 2.38 ± 0.75 h
[2]; 400 mg/m2, T max, t.i.d. after meal, 1st dose, 400 mg/m^2, n=6, mean ± SD
  Tmax: 3.42 ± 1.2 h
[2]; 400 mg/m2, T max, t.i.d. after meal, 2nd dose, 400 mg/m^2, n=6, mean ± SD
  Tmax: 3 ± 1.79 h
[2]; 400 mg/m2, T max, t.i.d. after meal, 84th dose, 400 mg/m^2, n=6, mean ± SD
  Tmax: 2.92 ± 1.2 h
[2]; 400 mg/m^2 t.i.d., AUC Day 28, Pt 20, Colon ca., t.i.d. 400 mg/m^2 (1,800 mg/day)
  AUC: 46800 ng·h/mL
[2]; 500 mg/m2, AUC0–t, b.i.d. after meal, 1st dose, 500 mg/m^2, n=3, mean ± SD
  AUC(0-t): 103000 ± 45600 ng·h/mL
[2]; 500 mg/m2, AUC0–t, b.i.d. after meal, 56th dose, 500 mg/m^2, n=3, mean ± SD
  AUC(0-t): 43200 ± 18700 ng·h/mL
[2]; 500 mg/m2, C max, b.i.d. after meal, 1st dose, 500 mg/m^2, n=3, mean ± SD
  Cmax: 22500 ± 10000 ng/mL
[2]; 500 mg/m2, C max, b.i.d. after meal, 3rd dose, 500 mg/m^2, n=3, mean ± SD
  Cmax: 8790 ± 2920 ng/mL
[2]; 500 mg/m2, C max, b.i.d. after meal, 56th dose, 500 mg/m^2, n=3, mean ± SD
  Cmax: 7510 ± 3460 ng/mL
[2]; 500 mg/m2, T 1/2, b.i.d. after meal, 1st dose, 500 mg/m^2, n=3, mean ± SD
  half-life: 2.35 ± 0.599 h
[2]; 500 mg/m2, T 1/2, b.i.d. after meal, 3rd dose, 500 mg/m^2, n=3, mean ± SD
  half-life: 3.33 ± 1.16 h
[2]; 500 mg/m2, T 1/2, b.i.d. after meal, 56th dose, 500 mg/m^2, N = 1
  half-life: 1.82 h
[2]; 500 mg/m2, T max, b.i.d. after meal, 1st dose, 500 mg/m^2, n=3, mean ± SD
  Tmax: 4 ± 1.73 h
[2]; 500 mg/m2, T max, b.i.d. after meal, 3rd dose, 500 mg/m^2, n=3, mean ± SD
  Tmax: 4.33 ± 1.53 h
[2]; 500 mg/m2, T max, b.i.d. after meal, 56th dose, 500 mg/m^2, n=3, mean ± SD
  Tmax: 3.17 ± 1.44 h
[2]; 500 mg/m^2 b.i.d., AUC Day 28, Pt 11, Colon ca., b.i.d. 500 mg/m^2 (1,600 mg/day)
  AUC: 44600 ng·h/mL
[2]; t.i.d. after meal, 84th dose, 200 mg/m^2, N = 5, mean ± SD
  T 1/2: 4.773 ± 2.221^e h
[2]; t.i.d. after meal, 84th dose, 200 mg/m^2, n=6, mean ± SD
  AUC0–t: 24.75 ± 13.69 h
